Assays:
Homo sapiens [1] = species on record: Homo sapiens; experiment: In vitro protein binding in human serum at 5 ug/ml; type: ADME
How it was run: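 Samples were incubated 30 min at room temperature, then ultrafiltered through a 30 000 MW cutoff device at 2000g for 25 min at room temperature. Free drug in the filtrate was quantified by HPLC.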

Homo sapiens [2] = species on record: Homo sapiens; experiment: Inhibition of interleukin-2 (IL-2) synthesis in human whole blood stimulated by PMA/ionomycin.; type: functional
How it was run: (§1)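 Heparinized human whole blood was added to serially diluted compound and stimulated with a PMA (50 ng/mL) plus ionomycin mixture. After 24 h, plasma was collected by centrifugation and IL-2 was measured by in-house ELISA.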

[3] = Area under curve in rat at 4 mpk upon peroral administration; type: ADME, organism-based; settings: in vivo, po, 4 mg/kg
[4] = Oral bioavailability in rat (dose 4 mg/kg); type: ADME, organism-based; settings: in vivo
[5] = Half-life in rat at 4 mpk upon peroral administration; type: ADME, organism-based; settings: in vivo, po, 4 mg/kg
[6] = Maximum concentration in rat at 4 mpk upon peroral administration; type: ADME, organism-based; parameters: dose 4 mpk, route oral; settings: in vivo, po, 4 mg/kg
[7] = Resistance evaluated in an ascaris-induced nonhuman primate model of asthma after 6 hour at 30 mg/kg dose; type: functional
How it was run: (§2)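 Antigen (Ascaris) inhalation challenge in nonhuman primates, with oral gavage dosing at -26, -2 and +22 h relative to inhalation. Respiratory system resistance was measured at baseline, at +10 min (immediate response) and at +6 h (late phase). Data are mean percentage inhibition versus crossover vehicle control, with paired t-test.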

[8] = Bronchoalveolar lavages was collected after 6 hr in an ascaris-induced nonhuman primate model of asthma at 30 mg/kg dose (for IL-5); type: functional
How it was run: (§3)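 Ascaris-induced asthma model in nonhuman primates. Dosing by oral gavage at -26, -2 and +22 h relative to antigen inhalation. Bronchoalveolar lavage was taken at day -5 (baseline), at +6 h for IL-5, IL-8 and eotaxin, and at +48 h for eosinophil influx. Data are mean percentage inhibition versus crossover vehicle control, with paired t-test.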

[9] = Bronchoalveolar lavages was collected after 6 hr in an ascaris-induced nonhuman primate model of asthma at 30 mg/kg dose (for IL-8); type: functional; how it was run: as §3
[10] = Bronchoalveolar lavages was collected after 6 hr in an ascaris-induced nonhuman primate model of asthma at 30 mg/kg dose (for eotaxin); type: functional; how it was run: as §3
[11] = Resistance evaluated in an ascaris-induced nonhuman primate model of asthma after 10 min at 30 mg/kg dose; type: functional; how it was run: as §2
[12] = Bronchoalveolar lavages was collected after 48 hr in an ascaris-induced nonhuman primate model of asthma (for eosinophil influx, eos) at 25 mg/kg dose; type: functional; settings: dose 30 mg/kg; in the assay text read “30 mg/kg” for “25 mg/kg”; how it was run: as §3
Homo sapiens [13] = species on record: Homo sapiens; experiment: Tested for interleukin-2 (IL-2) synthesis inhibition in human whole blood stimulated by PMA/ionomycin.; type: functional; how it was run: as §1
[14] = Bronchoalveolar lavages was collected after 6 hr in an ascaris-induced nonhuman primate model of asthma at 25 mg/kg dose (for IL-5); type: functional; how it was run: as §3
[15] = Bronchoalveolar lavages was collected after 6 hr in an ascaris-induced nonhuman primate model of asthma at 25 mg/kg dose (for eotaxin); type: functional; how it was run: as §3
[16] = Resistance evaluated in an ascaris-induced nonhuman primate model of asthma after 6 hour at 25 mg/kg dose; type: functional; how it was run: as §2
[17] = Bronchoalveolar lavages was collected after 48 hr (for eosinophil influx, eos) at 25 mg/kg dose; type: functional; how it was run: as §3
[18] = Bronchoalveolar lavages was collected after 6 hr in an ascaris-induced nonhuman primate model of asthma at 1 mg/kg dose (for IL-8); type: functional; how it was run: as §3
[19] = Bronchoalveolar lavages was collected after 6 hr in an ascaris-induced nonhuman primate model of asthma at 1 mg/kg dose (for eotaxin); type: functional; how it was run: as §3
[20] = Resistance evaluated in an ascaris-induced nonhuman primate model of asthma after 6 hour at 1 mg/kg dose; type: functional; how it was run: as §2
[21] = Resistance evaluated in an ascaris-induced nonhuman primate model of asthma after 10 min at 1 mg/kg dose; type: functional; how it was run: as §2
[22] = Bronchoalveolar lavages was collected after 6 hr in an ascaris-induced nonhuman primate model of asthma at 1 mg/kg dose (for IL-5); type: functional; how it was run: as §3
[23] = Inhibition of eosinophil influx in bronchoalveolar lavage after 48 hr at 1 mg/kg dose

Row | SMILES | Binding (Homo sapiens [1]) | IC50 (Homo sapiens [2]) | AUC [3] | bioavailability [4] | half-life [5] | Cmax [6] | further results
1 | O=C(Nc1ccc(-n2nc(C(F)(F)F)cc2C(F)(F)F)cc1)c1ccc(Cl)cc1 | 99.9% | 6030 nM |  |  |  |  | 
2 | O=C(Nc1ccc(-n2nc(C(F)(F)F)cc2C(F)(F)F)cc1)c1cc(F)ccc1F | 99.9% | 372 nM |  |  |  |  | 
3 | CSc1cc(C(F)(F)F)nn1-c1ccc(NC(=O)c2ccncc2F)cc1 |  | 944 nM | 7790 ng·h/mL | 63% | 5.2 h | 870 ng/mL | 
4 | Cc1noc(C)c1C(=O)Nc1ccc(-n2nc(C(F)(F)F)cc2C(F)(F)F)cc1 | 99.6% | 1980 nM |  |  |  |  | 
5 | N#Cc1cc(C(F)(F)F)nn1-c1ccc(NC(=O)c2ccccc2F)cc1 |  | 304 nM | 3240 ng·h/mL | 31% | 6.2 h | 280 ng/mL | 
6 | O=C(Nc1ccc(-n2nc(C(F)(F)F)cc2[N+](=O)[O-])cc1)c1ccncc1F |  | 440 nM | 310 ng·h/mL | 18% | 1.7 h | 220 ng/mL | 
7 | O=C(Nc1ccc(-n2nc(C(F)(F)F)cc2C(F)(F)F)cc1)c1ccccc1Cl | 99.9% | 914 nM |  |  |  |  | 
8 | O=C(Nc1ccc(-n2nc(C(F)(F)F)cc2C(F)(F)F)cc1)c1cccc(F)c1F | 99.9% | 405 nM |  |  |  |  | 
9 | O=C(Nc1ccc(-n2nc(C(F)(F)F)cc2C(F)(F)F)cc1)c1ccncc1F | 99.7% | 496 nM |  |  |  |  | 
10 | O=C(Nc1ccc(-n2nc(C(F)(F)F)cc2C(F)(F)F)cc1)c1cc(F)cc(F)c1F | 99.9% | 1470 nM |  |  |  |  | 
11 | O=C(Nc1ccc(-n2nc(C(F)(F)F)cc2OC(F)F)cc1)c1ccncc1F |  | 182 nM | 7750 ng·h/mL | 74% | 6.8 h | 610 ng/mL | inhibition [7]: 69%; inhibition [8]: 73%; inhibition [9]: 69%; inhibition [10]: 56%; inhibition [11]: 61%; inhibition [12]: 185%
12 | COc1cc(C(F)(F)F)nn1-c1ccc(NC(=O)c2ccncc2F)cc1 |  | 261 nM | 3050 ng·h/mL | 68% | 1 h | 1480 ng/mL | 
13 | Cc1nnsc1C(=O)Nc1ccc(-n2nc(C(F)(F)F)cc2C(F)(F)F)cc1 | 99.8% | 1740 nM |  |  |  |  | 
14 | O=C(Nc1ccc(-n2[nH]c(C(F)(F)F)cc2=O)cc1)c1ccncc1F |  |  |  |  |  |  | inhibition (Homo sapiens [13]): 16%
15 | N#Cc1cc(C(F)(F)F)nn1-c1ccc(NC(=O)c2ccncc2F)cc1 |  | 240 nM | 10900 ng·h/mL | 78% | 4.3 h | 1090 ng/mL | 
16 | CC(=O)c1cc(C(F)(F)F)nn1-c1ccc(NC(=O)c2ccccc2F)cc1 |  | 1580 nM | 1110 ng·h/mL | 5% |  | 120 ng/mL | 
17 | O=C(Nc1ccc(-n2nc(C(F)(F)F)cc2Cl)cc1)c1ccncc1F |  | 158 nM | 11000 ng·h/mL | 79% | 4.8 h | 780 ng/mL | 
18 | O=C(Nc1ccc(-n2nc(C(F)(F)F)cc2C(F)(F)F)cc1)c1ccccc1F | 99.9% | 2270 nM |  |  |  |  | 
19 | O=C(Nc1ccc(-n2nc(C(F)(F)F)cc2Br)cc1)c1ccncc1F |  | 288 nM | 16400 ng·h/mL | 94% | 7.2 h | 1040 ng/mL | 
20 | COc1cc(C(F)(F)F)nn1-c1ccc(NC(=O)c2ccccc2F)cc1 |  | 570 nM | 970 ng·h/mL | 26% |  | 70 ng/mL | 
21 | O=C(Nc1ccc(-n2nc(C(F)(F)F)cc2C(F)(F)F)cc1)c1ccncc1 | 99.7% | 701 nM |  |  |  |  | 
22 | C/C=C/C[C@@H](C)[C@@H](O)[C@H]1C(=O)N[C@@H](CC)C(=O)N(C)CC(=O)N(C)[C@@H](CC(C)C)C(=O)N[C@@H](C(C)C)C(=O)N(C)[C@@H](CC(C)C)C(=O)N[C@@H](C)C(=O)N[C@H](C)C(=O)N(C)[C@@H](CC(C)C)C(=O)N(C)[C@@H](CC(C)C)C(=O)N(C)[C@@H](C(C)C)C(=O)N1C [CYCLOSPORINE] |  |  |  |  |  |  | inhibition [14]: 92%; inhibition [15]: 62%; inhibition [16]: 90%; inhibition [17]: 137%
23 | C[C@]12C=CC(=O)C=C1CC[C@@H]1[C@@H]2[C@@H](O)C[C@@]2(C)[C@H]1CC[C@]2(O)C(=O)CO [PREDNISOLONE] |  |  |  |  |  |  | inhibition [18]: 9%; inhibition [19]: 67%; inhibition [20]: 57%; inhibition [21]: 24%; inhibition [22]: 94%; inhibition [23]: 106%
